Assay results from ChEMBL document CHEMBL1955778, “Design and synthesis of novel 7-aminoquinazoline derivatives: antitumor and anticonvulsant activities” (Bioorg Med Chem Lett, 2012).

How the values were obtained:
Mus musculus [1] = assay: Anticonvulsant activity in mouse assessed as protection against maximal electroshock-induced seizure at 1 mmol/kg, ip administered 30 min prior to maximal electroshock-challenge measured after 60 mins relative to control; type: functional
Mus musculus [2] = assay: Anticonvulsant activity in mouse assessed as protection against picrotoxin-induced seizure at 1 mmol/kg, ip administered 30 min prior to picrotoxin-challenge measured after 60 mins relative to control; type: functional
Mus musculus [3] = assay: Anticonvulsant activity in mouse assessed as protection against strychnine-induced seizure at 1 mmol/kg, ip administered 30 min prior to strychnine-challenge measured after 60 mins relative to control; type: functional
Mus musculus [4] = assay: Anticonvulsant activity in mouse assessed as protection against pentylenetetrazol-induced seizure at 1 mmol/kg, ip administered 30 min prior to pentylenetetrazol-challenge measured after 60 mins relative to control; type: functional
OVCAR-5 = assay: Growth inhibition of human OVCAR5 cells at 10 uM relative to control; type: functional; conditions: read-out: GI
How it was run: (§1)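 Each cell line in a 60-line human tumour panel exposed to one 10 μM concentration. Growth inhibition percentage computed as 100 minus the percentage activity relative to control.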

OVCAR-3 = assay: Growth inhibition of human OVCAR3 cells at 10 uM relative to control; type: functional; conditions: read-out: GI; how it was run: as §1
UACC-62 = assay: Growth inhibition of human UACC62 cells at 10 uM relative to control; type: functional; conditions: read-out: GI
How it was run: (§2)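 Single-dose screen across the 60-cell-line human tumor panel at 10 μM. Growth inhibition is reported as a percentage, taken as 100 minus the % growth relative to untreated control.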

UACC-257 = assay: Growth inhibition of human UACC257 cells at 10 uM relative to control; type: functional; conditions: read-out: GI; how it was run: as §2
SK-MEL-5 = assay: Growth inhibition of human SK-MEL-5 cells at 10 uM relative to control; type: functional; conditions: read-out: GI; how it was run: as §1
MDA-MB-435 = assay: Growth inhibition of human MDA-MB-435 cells at 10 uM relative to control; type: functional; conditions: read-out: GI; how it was run: as §1
SK-MEL-28 = assay: Growth inhibition of human SK-MEL-28 cells at 10 uM relative to control; type: functional; conditions: read-out: GI; how it was run: as §1
Malme-3M = assay: Growth inhibition of human MALME-3M cells at 10 uM relative to control; type: functional; conditions: read-out: GI; how it was run: as §1
U-251 = assay: Growth inhibition of human U251 cells at 10 uM relative to control; type: functional; conditions: read-out: GI; how it was run: as §2
SNB-19 = assay: Growth inhibition of human SNB19 cells at 10 uM relative to control; type: functional; conditions: read-out: GI; how it was run: as §2
SNB-75 = assay: Growth inhibition of human SNB75 cells at 10 uM relative to control; type: functional; conditions: read-out: GI; how it was run: as §2
SF-539 = assay: Growth inhibition of human SF539 cells at 10 uM relative to control; type: functional; conditions: read-out: GI; how it was run: as §1
SW-620 = assay: Growth inhibition of human SW620 cells at 10 uM relative to control; type: functional; conditions: read-out: GI; how it was run: as §2
HT-29 = assay: Growth inhibition of human HT-29 cells at 10 uM relative to control; type: functional; conditions: read-out: GI; how it was run: as §1
KM12 = assay: Growth inhibition of human KM12 cells at 10 uM relative to control; type: functional; conditions: read-out: GI; how it was run: as §1
HCT-15 = assay: Growth inhibition of human HCT15 cells at 10 uM relative to control; type: functional; conditions: read-out: GI; how it was run: as §1
A549 = assay: Growth inhibition of human A549 cells at 10 uM relative to control; type: functional; conditions: read-out: GI; how it was run: as §1
EKVX = assay: Growth inhibition of human EKVX cells at 10 uM relative to control; type: functional; conditions: read-out: GI; how it was run: as §1
RPMI-8226 = assay: Growth inhibition of human RPMI8226 cells at 10 uM relative to control; type: functional; conditions: read-out: GI; how it was run: as §1
SR = assay: Growth inhibition of human SR cells at 10 uM relative to control; type: functional; conditions: read-out: GI; how it was run: as §2
K562 = assay: Growth inhibition of human K562 cells at 10 uM relative to control; type: functional; conditions: read-out: GI; how it was run: as §1
CCRF-CEM = assay: Growth inhibition of human CCRF-CEM cells at 10 uM relative to control; type: functional; conditions: read-out: GI; how it was run: as §1
Mus musculus [5] = organism: Mus musculus; assay: Protective index, ratio of TD50 for mouse to ED50 for pentylenetetrazol-induced seizure in mouse; type: functional
How it was run: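 Mice. Index is TD50/ED50. TD50 is the dose causing minimal neurological toxicity in 50% of mice in the Chimney test. ED50 is the dose protecting 50% of mice against pentylenetetrazole-induced seizures. Both are estimated from testing at several doses.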

[6] = Toxicity in ip dose mouse assessed as mortality; type: organism-based; conditions: in vivo
How it was run: (§3)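 In mice, LD50 is the dose causing 50% mortality. ED50 is the dose protecting 50% of mice against pentylenetetrazole-induced seizures. Therapeutic index = LD50/ED50.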

[7] = Therapeutic index, ratio of LD50 for mouse to ED50 for pentylenetetrazol-induced seizure in mouse; type: organism-based; conditions: in vivo, read-out: Ratio LD50/ED50; how it was run: as §3
[8] = Neurotoxicity in ip dosed mouse assessed as impaired motor coordination administered 30 mins prior to test by chimney test; type: toxicity, organism-based; conditions: in vivo
How it was run: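 Mice, Chimney test. TD50 is the dose that produces minimal neurological toxicity (impaired motor coordination) in 50% of animals, estimated from testing at several doses.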

Mus musculus [9] = assay: Anticonvulsant activity in ip dosed mouse assessed as protection against pentylenetetrazol-induced seizure administered 30 min prior to pentylenetetrazol-challenge measured after 60 mins; type: functional
How it was run: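 Mice received several doses for quantification. ED50 taken as the dose protecting 50% of mice against pentylenetetrazol-induced seizures.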

BT-549 = assay: Growth inhibition of human BT549 cells at 10 uM relative to control; type: functional; conditions: read-out: GI; how it was run: as §1
MCF7 = assay: Growth inhibition of human MCF7 cells at 10 uM relative to control; type: functional; conditions: read-out: GI; how it was run: as §1
PC-3 = assay: Growth inhibition of human PC3 cells at 10 uM relative to control; type: functional; conditions: read-out: GI; how it was run: as §1
UO-31 = assay: Growth inhibition of human UO31 cells at 10 uM relative to control; type: functional; conditions: read-out: GI; how it was run: as §2
CAKI-1 = assay: Growth inhibition of human CAKI-1 cells at 10 uM relative to control; type: functional; conditions: read-out: GI; how it was run: as §1
ACHN = assay: Growth inhibition of human ACHN cells at 10 uM relative to control; type: functional; conditions: read-out: GI; how it was run: as §1
A498 = assay: Growth inhibition of human A498 cells at 10 uM relative to control; type: functional; conditions: read-out: GI; how it was run: as §1

Question: With `Cc1ccccc1-n1c(C)nc2cc(-n3c(C)nc4ccccc4c3=O)ccc2c1=O` as the compound, how does the Activity (Mus musculus [1]) read?
Answer: 100%

Question: And the Activity (Mus musculus [2])?
Answer: 0%

Question: And the Activity (Mus musculus [3])?
Answer: 0%

Question: And the Activity (Mus musculus [4])?
Answer: 0%

Question: For `Cc1ccccc1-n1c(C)nc2cc(-n3c(C)nc4ccc(Cl)cc4c3=O)ccc2c1=O`, which Activity (Mus musculus [1]) is on record?
Answer: 50%

Question: What about the Activity (Mus musculus [3]) of the same compound?
Answer: 0%

Question: What about the Activity (Mus musculus [4]) of the same compound?
Answer: 33%

Question: Which inhibition of growth at 10 µM (OVCAR-5) does the source give for `CCOC(=O)Nc1ccc2c(=O)n(-c3ccccc3C)c(C)nc2c1` here?
Answer: 3.2%

Question: What about the inhibition of growth at 10 µM (OVCAR-3) of the same compound?
Answer: 3.8%

Question: What about the inhibition of growth at 10 µM (UACC-62) of the same compound?
Answer: 15.8%

Question: And the inhibition of growth at 10 µM (UACC-257)?
Answer: 7%

Question: And the inhibition of growth at 10 µM (SK-MEL-5)?
Answer: 2.4%

Question: What about the inhibition of growth at 10 µM (MDA-MB-435) of the same compound?
Answer: 41.6%

Question: And the inhibition of growth at 10 µM (SK-MEL-28)?
Answer: 1.72%

Question: And the inhibition of growth at 10 µM (Malme-3M)?
Answer: 5.4%

Question: What about the inhibition of growth at 10 µM (U-251) of the same compound?
Answer: 4.5%

Question: What about the inhibition of growth at 10 µM (SNB-19) of the same compound?
Answer: 5.7%

Question: And the inhibition of growth at 10 µM (SNB-75)?
Answer: 21.3%

Question: What about the inhibition of growth at 10 µM (SF-539) of the same compound?
Answer: 17.2%

Question: And the inhibition of growth at 10 µM (SW-620)?
Answer: 2%

Question: And the inhibition of growth at 10 µM (HT-29)?
Answer: 7.8%

Question: And the inhibition of growth at 10 µM (KM12)?
Answer: 12%

Question: What about the inhibition of growth at 10 µM (HCT-15) of the same compound?
Answer: 6.4%

Question: What about the inhibition of growth at 10 µM (A549) of the same compound?
Answer: 3%

Question: What about the inhibition of growth at 10 µM (EKVX) of the same compound?
Answer: 11.6%

Question: What about the inhibition of growth at 10 µM (RPMI-8226) of the same compound?
Answer: 6.5%

Question: And the inhibition of growth at 10 µM (SR)?
Answer: 24.1%

Question: What about the inhibition of growth at 10 µM (K562) of the same compound?
Answer: 6.2%

Question: What about the inhibition of growth at 10 µM (CCRF-CEM) of the same compound?
Answer: 2.2%

Question: What about the “Ratio TD50/ED50” value (Mus musculus [5]) of the same compound?
Answer: 2.4

Question: And the LD50 [6]?
Answer: 1930 µmol/kg

Question: And the selectivity ratio [7]?
Answer: 2.6

Question: What about the TD50 at 0.5 h [8] of the same compound?
Answer: 1780 µmol/kg

Question: And the ED50 (Mus musculus [9])?
Answer: 740 µmol/kg

Question: And the Activity (Mus musculus [1])?
Answer: 100%

Question: And the Activity (Mus musculus [3])?
Answer: 0%

Question: And the Activity (Mus musculus [4])?
Answer: 100%

Question: What about the inhibition of growth at 10 µM (BT-549) of the same compound?
Answer: 3.5%

Question: What about the inhibition of growth at 10 µM (MCF7) of the same compound?
Answer: 5%

Question: And the inhibition of growth at 10 µM (PC-3)?
Answer: 11.2%

Question: What about the inhibition of growth at 10 µM (UO-31) of the same compound?
Answer: 24.1%

Question: What about the inhibition of growth at 10 µM (CAKI-1) of the same compound?
Answer: 5.3%

Question: What about the inhibition of growth at 10 µM (ACHN) of the same compound?
Answer: 4%

Question: What about the inhibition of growth at 10 µM (A498) of the same compound?
Answer: 4%
